Active and inactive are the calls of the source. The rule behind the calls is not given here.
Key:
[1] = tested on: Cryptococcus gattii species complex; assay: Post-antifungal activity against Cryptococcus gattii L27/01 assessed as organism required time to achieve cell population of 10^4 cells/ml at 0.45 uM treated for 1 hr by MTT assay; format: functional, Cryptococcus bacillisporus
Cryptococcus neoformans [2] = assay: Post-antifungal activity against Cryptococcus neoformans CN31 assessed as organism required time to achieve cell population of 10^4 cells/ml at 0.9 uM treated for 1 hr by MTT assay; format: functional
[3] = tested on: Cryptococcus gattii species complex; assay: Post-antifungal activity against Cryptococcus gattii L27/01 assessed as organism required time to achieve cell population of 10^4 cells/ml at 0.45 uM treated for 1 hr by MTT assay in presence of 0.11 uM amphotericin B; format: functional, Cryptococcus bacillisporus
[4] = tested on: Cryptococcus gattii species complex; assay: Antifungal activity against Cryptococcus gattii 196L/03 assessed as reduction in ergosterol content at MIC after 24 hrs by spectrophotometric analysis in presence of amphotericin B; format: functional, organism-based; settings: Cryptococcus bacillisporus
Procedure, shortened: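 Pellet washed and weighed, then saponified in 25% ethanolic KOH at 85°C for 1 h. Extracted with water and n-heptane, read at 282 and 230 nm. Ergosterol taken from a standard curve and expressed as % of growth control.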

Cryptococcus neoformans [5] = assay: Antifungal activity against Cryptococcus neoformans ATCC 62066 assessed as reduction in cell viability at 0.9 uM after 6 to 72 hrs by MTT assay; format: functional
Cryptococcus neoformans [6] = assay: Antifungal activity against Cryptococcus neoformans WP assessed as reduction in cell viability at 0.9 uM after 6 to 72 hrs by MTT assay; format: functional
Cryptococcus neoformans [7] = assay: Antifungal activity against Cryptococcus neoformans 96806 assessed as reduction in cell viability at 0.9 uM after 6 to 72 hrs by MTT assay; format: functional
Cryptococcus neoformans [8] = assay: Antifungal activity against Cryptococcus neoformans F10 assessed as reduction in cell viability at 26 uM after 6 to 72 hrs by MTT assay; format: functional
Procedure, shortened: (§1)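 Time-kill setup: colonies from two 48 h, 35°C SDA passages were suspended in saline to 70% transmittance at 530 nm. They were then diluted to 1-5 x10^3 cells/mL in RPMI with L-glutamine buffered to pH 7.0 with 0.165 M MOPS. Plates were incubated at 35°C for 0-72 h, then MTT (5.0 mg/mL) was added for 3 h. After isopropanol, absorbance was read at 490 nm. Drug-free controls were included, results were confirmed by SDA colony counts, and assays were run in triplicate.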

Cryptococcus neoformans [9] = assay: Antifungal activity against Cryptococcus neoformans WP assessed as reduction in cell viability at 26 uM after 6 to 72 hrs by MTT assay; format: functional; procedure, shortened: as §1
[10] = tested on: Cryptococcus gattii species complex; assay: Antifungal activity against Cryptococcus gattii 135L/03 assessed as reduction in cell viability at 26 uM after 6 to 72 hrs by MTT assay; format: functional, Cryptococcus bacillisporus; procedure, shortened: as §1
[11] = tested on: Cryptococcus gattii species complex; assay: Antifungal activity against Cryptococcus gattii 196L/03 assessed as reduction in cell viability at 26 uM after 6 to 72 hrs by MTT assay; format: functional, Cryptococcus bacillisporus; procedure, shortened: as §1
[12] = tested on: Cryptococcus gattii species complex; assay: Antifungal activity against Cryptococcus gattii LMM818 assessed as reduction in cell viability at 26 uM after 6 to 72 hrs by MTT assay; format: functional, Cryptococcus bacillisporus; procedure, shortened: as §1
[13] = tested on: Cryptococcus gattii species complex; assay: Antifungal activity against Cryptococcus gattii L28/02 assessed as reduction in cell viability at 26 uM after 6 to 72 hrs by MTT assay; format: functional, Cryptococcus bacillisporus; procedure, shortened: as §1
[14] = tested on: Cryptococcus bacillisporus; assay: Antifungal activity against Cryptococcus gattii ATCC 32608 assessed as reduction in cell viability at 26 uM after 6 to 72 hrs by MTT assay; format: functional; procedure, shortened: as §1
Cryptococcus neoformans [15] = assay: Antifungal activity against Cryptococcus neoformans 27JF assessed as reduction in cell viability at 26 uM after 6 to 72 hrs by MTT assay; format: functional; procedure, shortened: as §1
Cryptococcus neoformans [16] = assay: Antifungal activity against Cryptococcus neoformans ATCC 28957 assessed as reduction in cell viability at 26 uM after 6 to 72 hrs by MTT assay; format: functional; procedure, shortened: as §1
[17] = tested on: Cryptococcus gattii species complex; assay: Antifungal activity against Cryptococcus gattii ICB181 assessed as reduction in cell viability at 26 uM after 6 to 72 hrs by MTT assay; format: functional, Cryptococcus bacillisporus; procedure, shortened: as §1
Cryptococcus neoformans [18] = assay: Antifungal activity against Cryptococcus neoformans 28JF assessed as reduction in cell viability at 26 uM after 6 to 72 hrs by MTT assay; format: functional; procedure, shortened: as §1
Cryptococcus neoformans [19] = assay: Antifungal activity against Cryptococcus neoformans 5396 assessed as reduction in cell viability at 26 uM after 6 to 72 hrs by MTT assay; format: functional; procedure, shortened: as §1
Cryptococcus neoformans [20] = assay: Antifungal activity against Cryptococcus neoformans ATCC 24067 assessed as reduction in cell viability at 1.9 uM after 6 to 72 hrs by MTT assay; format: functional
Cryptococcus neoformans [21] = assay: Antifungal activity against Cryptococcus neoformans 5396 assessed as reduction in cell viability at 1.9 uM after 6 to 72 hrs by MTT assay; format: functional
Cryptococcus neoformans [22] = assay: Antifungal activity against Cryptococcus neoformans 28JF assessed as reduction in cell viability at 0.12 uM after 6 to 72 hrs by MTT assay; format: functional
[23] = tested on: Cryptococcus gattii species complex; assay: Antifungal activity against Cryptococcus gattii 196L/03 assessed as reduction in cell viability at 0.12 uM after 6 to 72 hrs by MTT assay; format: functional, Cryptococcus bacillisporus
Cryptococcus neoformans [24] = assay: Antifungal activity against Cryptococcus neoformans VM-MCMMPI assessed as reduction in cell viability at 0.12 uM after 6 to 72 hrs by MTT assay; format: functional
[25] = tested on: Cryptococcus gattii species complex; assay: Antifungal activity against Cryptococcus gattii 547/OTTI-97-PI-10 assessed as reduction in cell viability at 0.12 uM after 6 to 72 hrs by MTT assay; format: functional, Cryptococcus bacillisporus
Cryptococcus neoformans [26] = assay: Antifungal activity against Cryptococcus neoformans 27JF assessed as reduction in cell viability at 0.12 uM after 6 to 72 hrs by MTT assay; format: functional
[27] = tested on: Cryptococcus gattii species complex; assay: Antifungal activity against Cryptococcus gattii ATCC 24065 assessed as reduction in cell viability at 0.12 uM after 6 to 72 hrs by MTT assay
Cryptococcus neoformans [28] = assay: Antifungal activity against Cryptococcus neoformans 96806 assessed as reduction in cell viability at 0.12 uM after 6 to 72 hrs by MTT assay; format: functional
[29] = tested on: Cryptococcus gattii species complex; assay: Antifungal activity against Cryptococcus gattii L24/01 assessed as reduction in cell viability at 0.12 uM after 6 to 72 hrs by MTT assay; format: functional, Cryptococcus bacillisporus
[30] = tested on: Cryptococcus gattii species complex; assay: Antifungal activity against Cryptococcus gattii L28/02 assessed as reduction in cell viability at 0.12 uM after 6 to 72 hrs by MTT assay; format: functional, Cryptococcus bacillisporus
[31] = tested on: Cryptococcus gattii species complex; assay: Post-antifungal activity against Cryptococcus gattii L27/01 assessed as organism required time to achieve cell population of 10^4 cells/ml at 0.11 uM treated for 1 hr by MTT assay; format: functional, Cryptococcus bacillisporus

## COc1ccc(-c2csc(N/N=C(\C)CCO)n2)cc1
[1]
  Time: 1.7 h
Cryptococcus neoformans [2]
  Time: 2.8 h
[3]
  Time: 2.15 h
[4]
  Activity: inactive
Cryptococcus neoformans [5]
  Activity: 90%
Cryptococcus neoformans [6]
  Activity: 90%
Cryptococcus neoformans [7]
  Activity: 90%

## OC(Cn1cncn1)(Cn1cncn1)c1ccc(F)cc1F [FLUCONAZOLE]
Cryptococcus neoformans [8]
  Activity: 80%
Cryptococcus neoformans [9]
  Activity: 80%
[10]
  Activity: 80%
[11]
  Activity: 80%
[12]
  Activity: 80%
[13]
  Activity: 80%
[14]
  Activity: 80%
Cryptococcus neoformans [15]
  Activity: 80%
Cryptococcus neoformans [16]
  Activity: 80%
[17]
  Activity: 80%
Cryptococcus neoformans [18]
  Activity: 80%
Cryptococcus neoformans [19]
  Activity: 80%

## C(=N\Nc1nc(-c2ccccc2)cs1)/C1CCCCC1
Cryptococcus neoformans [20]
  Activity: 90%
Cryptococcus neoformans [21]
  Activity: 90%

## C[C@@H]1[C@H](O)[C@@H](C)/C=C/C=C/C=C/C=C/C=C/C=C/C=C/[C@H](O[C@@H]2O[C@H](C)[C@@H](O)[C@H](N)[C@@H]2O)C[C@@H]2O[C@](O)(C[C@@H](O)C[C@@H](O)[C@H](O)CC[C@@H](O)C[C@@H](O)CC(=O)O[C@H]1C)C[C@H](O)[C@H]2C(=O)O [AMPHOTERICIN B]
Cryptococcus neoformans [22]
  Activity: 90%
[23]
  Activity: 90%
Cryptococcus neoformans [24]
  Activity: 90%
[25]
  Activity: 90%
Cryptococcus neoformans [26]
  Activity: 90%
[27]
  Activity: 90%
Cryptococcus neoformans [28]
  Activity: 90%
[29]
  Activity: 90%
[30]
  Activity: 90%
[31]
  Time: 2.65 h
